Published values pooled from the literature.
Target: Rhodopsin kinase GRK7 (GRK7, Homo sapiens, UniProt Q8WTQ7)
One construct used (Q8WTQ7 1-553): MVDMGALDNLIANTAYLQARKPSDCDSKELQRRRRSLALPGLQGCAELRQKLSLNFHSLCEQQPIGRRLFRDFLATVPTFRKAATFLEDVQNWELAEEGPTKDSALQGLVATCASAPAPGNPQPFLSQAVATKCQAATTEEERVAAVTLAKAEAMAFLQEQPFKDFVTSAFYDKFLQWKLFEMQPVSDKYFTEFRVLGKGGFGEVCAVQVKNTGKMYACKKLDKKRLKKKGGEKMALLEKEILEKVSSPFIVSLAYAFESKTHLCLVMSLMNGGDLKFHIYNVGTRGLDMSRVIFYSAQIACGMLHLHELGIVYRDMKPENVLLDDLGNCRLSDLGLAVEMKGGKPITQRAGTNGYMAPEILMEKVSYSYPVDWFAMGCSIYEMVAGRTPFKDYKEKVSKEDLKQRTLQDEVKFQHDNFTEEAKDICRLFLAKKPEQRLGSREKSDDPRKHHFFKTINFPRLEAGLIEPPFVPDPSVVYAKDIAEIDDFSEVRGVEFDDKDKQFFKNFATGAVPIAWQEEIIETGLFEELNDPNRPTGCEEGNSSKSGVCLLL

O=c1[nH]c2ccccc2n1C1CCN(Cc2ccc(-c3[nH]c4cc5ncnc5cc4nc3-c3ccccc3)cc2)CC1
remaining signal (cell-free assay; 0.5 µM): 98.5%

Cn1cc(-c2cc(F)cc(N3CCn4c(cc5c4CCCC5)C3=O)c2CO)cc(Nc2ccc(N3CCN(C4COC4)CC3)cn2)c1=O
inhibition (enzyme activity, inhibitor; 0.1 µM): 2%

COc1ncccc1-c1cnn2ccc(N3CCN(C(=O)OC(C)C)CC3)nc12
remaining binding (binding, competition with immobilised ligand; 1 µM): 100%

Nc1ncc(-c2nc(N3CCOCC3)nc(N3CCOCC3)n2)c(C(F)F)n1
remaining binding (binding, competition with immobilised ligand; 10 µM): 67%

N#CC1(c2ccccn2)CCN(Cc2cc(C(=O)O)c(=O)n3ccccc23)CC1
remaining binding (cell-free assay, competition with immobilised ligand; 1 µM): 77%

Cn1cc(-c2cccc(N3CCc4c(sc5c4CC(C)(C)C5)C3=O)c2CO)cc(Nc2ccncn2)c1=O
inhibition (enzyme activity, inhibitor; 1 µM): 3%

Cn1cncc1[C@@](O)(COc1ccc(C#N)cc1-c1ccc(OC(F)(F)F)cc1)c1ccc(C#N)cc1
remaining binding (cell-free assay, competition with immobilised ligand; 1 µM): 81%

CC(C)(C)c1cc(C=C(C#N)C#N)cc(Br)c1O
remaining activity (enzyme activity, inhibitor; 0.5 µM): 107%
